Reference: ChEMBL document CHEMBL2429791, “Preparation of asymmetric urea derivatives that target prostate-specific membrane antigen for SPECT imaging” (J Med Chem, 2013)

Tests used:
Kidney [1] = assay: Biodistribution in kidney of C.B.-17/Icr +/+ Jcl mouse xenografted with human LNCAP and PC3 cells at 25.9 MBq, iv after 30 mins in presence of 2-PMPA; format: ADME, organism-based; settings: in vivo, 0.5 h
Outline: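 Blocking study: ¹²⁵I-labelled tracer coinjected iv by tail vein with 2-PMPA (50 mg/kg) in LNCaP/PC-3 xenograft-bearing mice (22–24 g). Mice decapitated 30 min after injection; tissues weighed and counted; uptake as %ID/g.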

Spleen = assay: Biodistribution in spleen of C.B.-17/Icr scid/scid Jcl mouse xenografted with human LNCAP and PC3 cells at 25.9 MBq, iv after 30 mins; format: ADME, organism-based; settings: in vivo, 0.5 h
Lung [2] = assay: Biodistribution in lung of C.B.-17/Icr +/+ Jcl mouse xenografted with human LNCAP and PC3 cells at 25.9 MBq, iv after 2 mins; format: ADME, organism-based; settings: in vivo
Outline: (§1)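 Radioiodinated (¹²⁵I) tracer given by tail-vein injection to mice bearing LNCaP (left shoulder) and PC-3 (right shoulder) xenografts, 22–24 g, grown to about 5–10 mm. Groups of n=4 were decapitated at 2 min, 30 min, 1 h, 3 h or 6 h. Tissues were weighed and counted, and uptake was expressed as %ID/g (mean ± SD).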

Nucleic Acid [3] = assay: Ratio of drug level in human LNCAP cells to human PC3 cells xenografted in C.B.-17/Icr […] Jcl mouse at 25.9 MBq, iv after 1 hr; format: ADME, organism-based; settings: in vivo
Muscle tissue [4] = assay: Biodistribution in muscle of C.B.-17/Icr +/+ Jcl mouse xenografted with human LNCAP and PC3 cells at 25.9 MBq, iv after 1 hr; format: ADME, organism-based; settings: in vivo; outline: as §1
PC-3 [5] = assay: Biodistribution in PC3 cells in C.B.-17/Icr +/+ Jcl mouse xenografted with human LNCAP and PC3 cells at 25.9 MBq, iv after 6 hrs; format: ADME, organism-based; settings: in vivo
Outline: (§2)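 ¹²⁵I-labelled tracer given iv by tail vein to mice (22–24 g) bearing LNCaP (left shoulder) and PC-3 (right shoulder) xenografts of about 5–10 mm, grown from 1–5 × 10⁶ cells in 1:1 Matrigel. n=4 per time point; decapitated at 2 min, 30 min, 1, 3, 6 h. Tissues weighed and counted; uptake as %ID/g, mean ± SD.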

Liver [6] = assay: Biodistribution in liver of C.B.-17/Icr […] Jcl mouse xenografted with human LNCAP and PC3 cells at 25.9 MBq, iv after 3 hrs; format: ADME, organism-based; settings: in vivo; outline: as §2
Nucleic Acid [7] = assay: Ratio of drug level in human LNCAP cells to human PC3 cells xenografted in C.B.-17/Icr […] Jcl mouse at 25.9 MBq, iv after 3 hrs; format: ADME, organism-based; settings: in vivo
Nucleic Acid [8] = assay: Ratio of drug level in human LNCAP cells xenografted in C.B.-17/Icr +/+ Jcl mouse to muscle of C.B.-17/Icr +/+ Jcl mouse xenografted with human LNCAP and PC3 cells at 25.9 MBq, iv after 2 mins; format: ADME, organism-based; settings: in vivo
Outline: (§3)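 Tumor-to-blood and tumor-to-muscle ratios were calculated from %ID/g values in ¹²⁵I-tracer biodistribution in LNCaP/PC-3 xenografted mice. Tail-vein dosing, n=4 per time point, sacrifice at 2 min, 30 min, 1, 3 or 6 h.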

[9] = Ratio of drug level in human PC3 cells xenografted in C.B.-17/Icr +/+ Jcl mouse to blood of C.B.-17/Icr +/+ Jcl mouse xenografted with human LNCAP and PC3 cells at 25.9 MBq, iv after 3 hrs; format: ADME, organism-based; settings: PC3 tumour xenograft relative to blood
Outline: (§4)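 Mice (22–24 g) carried PC-3 (right shoulder) and LNCaP (left shoulder) tumors, raised by injecting 1–5 × 10⁶ cells in 1:1 PBS/Matrigel and used at about 5–10 mm diameter. [¹²⁵I]-tracer was given via the tail vein, n=4 per time point, and mice were decapitated at 2 min, 30 min, 1, 3 or 6 h. Tissues were weighed and γ-counted as %ID/g. Tumor/blood and tumor/muscle ratios were taken from %ID/g, mean ± SD.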

Intestine = assay: Biodistribution in intestine of C.B.-17/Icr +/+ Jcl mouse xenografted with human LNCAP and PC3 cells at 25.9 MBq, iv after 2 mins; format: ADME, organism-based; settings: in vivo; outline: as §2
[10] = Ratio of drug level in human PC3 cells xenografted in C.B.-17/Icr +/+ Jcl mouse to blood of C.B.-17/Icr +/+ Jcl mouse xenografted with human LNCAP and PC3 cells at 25.9 MBq, iv after 2 mins; format: ADME, organism-based; settings: PC3 tumour xenograft relative to blood; outline: as §4
Nucleic Acid [11] = assay: Ratio of drug level in human PC3 cells xenografted in C.B.-17/Icr +/+ Jcl mouse to muscle of C.B.-17/Icr +/+ Jcl mouse xenografted with human LNCAP and PC3 cells at 25.9 MBq, iv after 6 hrs; format: ADME, organism-based; settings: in vivo; outline: as §4
Serum = assay: Drug degradation in C.B.-17/Icr +/+ Jcl mouse serum after 6 hrs; format: ADME, cell-free
Outline: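 Serum came from heart blood of isoflurane-anesthetized male C.B.-17/Icr +/+ mice (20–22 g), centrifuged at 1,500 × g and stored at −80 °C. ¹²⁵I tracer was incubated in serum at 37 °C, then methanol was added. The sample was centrifuged at 5,000 × g, passed through a 0.45 μm filter, and analyzed by radio-HPLC for intact tracer versus degradation peaks.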

Muscle tissue [12] = assay: Biodistribution in muscle of C.B.-17/Icr +/+ Jcl mouse xenografted with human LNCAP and PC3 cells at 25.9 MBq, iv after 2 mins; format: ADME, organism-based; settings: in vivo; outline: as §1
PC-3 [13] = assay: Biodistribution in PC3 cells in C.B.-17/Icr +/+ Jcl mouse xenografted with human LNCAP and PC3 cells at 25.9 MBq, iv after 30 mins; format: ADME, organism-based; settings: in vivo, 0.5 h; outline: as §2
Kidney [14] = assay: Drug excretion in C.B.-17/Icr […] Jcl mouse kidney xenografted with human LNCAP and PC3 cells at 25.9 MBq, iv; format: ADME, organism-based; settings: in vivo
Lung [15] = assay: Biodistribution in lung of C.B.-17/Icr +/+ Jcl mouse xenografted with human LNCAP and PC3 cells at 25.9 MBq, iv after 30 mins; format: ADME, organism-based; settings: in vivo, 0.5 h; outline: as §1
Liver [16] = assay: Biodistribution in liver of C.B.-17/Icr […] Jcl mouse xenografted with human LNCAP and PC3 cells at 25.9 MBq, iv after 1 hr; format: ADME, organism-based; settings: in vivo; outline: as §2
Lung [17] = assay: Biodistribution in lung of C.B.-17/Icr +/+ Jcl mouse xenografted with human LNCAP and PC3 cells at 25.9 MBq, iv after 1 hr; format: ADME, organism-based; settings: in vivo; outline: as §1
Kidney [18] = assay: Biodistribution in kidney of C.B.-17/Icr […] Jcl mouse xenografted with human LNCAP and PC3 cells at 25.9 MBq, iv after 6 hrs; format: ADME, organism-based; settings: in vivo; outline: as §2
Heart = assay: Biodistribution in heart of C.B.-17/Icr +/+ Jcl mouse xenografted with human LNCAP and PC3 cells at 25.9 MBq, iv after 6 hrs; format: ADME, organism-based; settings: in vivo; outline: as §2
[19] = Ratio of drug level in human LNCAP cells xenografted in C.B.-17/Icr +/+ Jcl mouse to blood of C.B.-17/Icr +/+ Jcl mouse xenografted with human LNCAP and PC3 cells at 25.9 MBq, iv after 2 mins; format: ADME, organism-based; settings: LNCAP tumour xenograft relative to blood; outline: as §3
Nucleic Acid [20] = assay: Ratio of drug level in human LNCAP cells to human PC3 cells xenografted in C.B.-17/Icr […] Jcl mouse at 25.9 MBq, iv after 6 hrs; format: ADME, organism-based; settings: in vivo

- Drug uptake (Kidney [1]): Not Active
- Drug uptake (Spleen): Active
- Drug uptake (Lung [2]): 6.8 % ID/g
- Ratio (Nucleic Acid [3]): 9.6
- Drug uptake (Muscle tissue [4]): 0.5 % ID/g
- Drug uptake (PC-3 [5]): 0.2 % ID/g
- Drug uptake (Liver [6]): 9 % ID/g
- Ratio (Nucleic Acid [7]): 33.9
- Ratio (Nucleic Acid [8]): 2.9
- Kp at 3 h [9]: 0.4
- Drug uptake (Intestine): 3.6 % ID/g
- Kp at 2 min [10]: 0.4
- Ratio (Nucleic Acid [11]): 2.1
- Stability (Serum): Stable
- Drug uptake (Muscle tissue [12]): 1.4 % ID/g
- Drug uptake (PC-3 [13]): 0.9 % ID/g
- Drug excretion (Kidney [14]): Active
- Drug uptake (Lung [15]): 2.9 % ID/g
- Drug uptake (Liver [16]): 13.9 % ID/g
- Drug uptake (Lung [17]): 2.5 % ID/g
- Drug uptake (Kidney [18]): 97.1 % ID/g
- Drug uptake (Heart): 0.4 % ID/g
- Kp at 2 min [19]: 0.6
- Ratio (Nucleic Acid [20]): 36.8
Structure (SMILES): O=C(O)CC[C@H](NC(=O)N[C@@H](CSC1CC(=O)N(CCCC[C@H](NC(=O)CNC(=O)c2cccc([125I])c2)C(=O)O)C1=O)C(=O)O)C(=O)O (some centres undefined)
